Most compounds without a hit are left out; they make up all but 5.5% or so of the library.
WT yeast gro inh: growth inhibition of WT strain, primary screen, mitochondrial fusion inhibitor project, WT and mutant strains, chemical genetic. mitochondrial fusion phenotypic screen. inhibition, % at 10 µM. 190,000 compounds, 2.1% hits. AID 1362, 2008; in the data active means inhibition above about 58%; tested in S. cerevisiae
RAM network inh: inhibitors of the yeast RAM network, primary screen, dse1pr::URA3 reporter, 5-FOA selection. S. cerevisiae dse1pr::URA3 reporter, 5-FOA growth OD615, 2 d; analog-sensitive cbk1-as2 kinase mutant strain. inhibition, % at 50 µM. 190,000 compounds, 1.8% hits;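 active means inhibition above a set limit, 3 SD over mean compound inhibition, cut at about 8.4% in these data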;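 further: inhibition rescues growth on 5-FOA so higher OD means more RAM inhibition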
Cl transport mod: KCC2 cotransporter modulators, thallium flux, primary screen, cell-based, HEK293 KCC2, FluoZin-2 fluorescence, MLSMR | KCC2 cells, thallium flux FluoZin-2 fluorescence | B-score of Tl+ flux slope (higher = more flux/activation; lower = inhibition) at 10 µM | 190,000 compounds, 2.2% hits | AID 1456, 2008;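 active means thallium flux slope and its plate-corrected score both differing from the plate sample mean at a set confidence after two filtering rounds, in either direction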;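 further: slope of fluorescence scaled to starting intensity during 10 to 20 s after thallium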
Target sequence (Q9H2X9 whole entry, looked up): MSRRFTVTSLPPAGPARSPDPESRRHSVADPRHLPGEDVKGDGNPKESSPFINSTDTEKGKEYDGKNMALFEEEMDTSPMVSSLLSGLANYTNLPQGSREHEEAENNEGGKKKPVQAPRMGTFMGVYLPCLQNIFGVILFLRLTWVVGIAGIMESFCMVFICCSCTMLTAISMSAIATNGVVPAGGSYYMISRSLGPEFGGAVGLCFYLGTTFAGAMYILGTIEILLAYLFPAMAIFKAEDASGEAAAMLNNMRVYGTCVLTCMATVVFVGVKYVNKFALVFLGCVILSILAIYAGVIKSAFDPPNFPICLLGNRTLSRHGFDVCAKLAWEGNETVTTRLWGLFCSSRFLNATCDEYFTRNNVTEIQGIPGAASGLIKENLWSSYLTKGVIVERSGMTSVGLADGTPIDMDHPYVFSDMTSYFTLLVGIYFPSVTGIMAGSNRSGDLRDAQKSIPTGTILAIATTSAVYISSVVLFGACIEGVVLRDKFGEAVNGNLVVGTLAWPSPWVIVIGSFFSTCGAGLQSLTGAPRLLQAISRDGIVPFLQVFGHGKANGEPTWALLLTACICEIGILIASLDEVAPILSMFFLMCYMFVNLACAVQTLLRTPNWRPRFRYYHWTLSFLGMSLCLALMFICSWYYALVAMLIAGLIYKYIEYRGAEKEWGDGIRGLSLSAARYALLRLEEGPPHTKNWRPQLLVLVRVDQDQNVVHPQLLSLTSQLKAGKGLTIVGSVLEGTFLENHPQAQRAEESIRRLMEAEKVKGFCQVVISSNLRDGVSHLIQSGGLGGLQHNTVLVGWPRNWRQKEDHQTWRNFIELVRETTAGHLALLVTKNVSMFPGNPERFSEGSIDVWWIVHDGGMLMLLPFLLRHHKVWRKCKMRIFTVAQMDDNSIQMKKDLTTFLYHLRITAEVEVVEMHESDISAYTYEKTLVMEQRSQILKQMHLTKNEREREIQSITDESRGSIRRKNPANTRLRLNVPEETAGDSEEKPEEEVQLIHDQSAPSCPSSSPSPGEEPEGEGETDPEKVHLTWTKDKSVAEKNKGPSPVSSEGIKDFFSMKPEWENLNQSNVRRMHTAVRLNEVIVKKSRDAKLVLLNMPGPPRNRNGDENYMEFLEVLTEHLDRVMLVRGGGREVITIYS
BB579 growth dn: growth inhibitors of yeast BB579 in restrictive medium, primary screen, yeast lifespan-shortening project, S. cerevisiae; OD615, 48 h; inhibition, % at 10 µM; 140,000 compounds, 0.51% hits; AID 804, 2007;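 active means inhibition above a set limit, 3 SD over the mean compound inhibition, cut at about 44% in these data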
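Assay system: S. cerevisiae DeaD strain BB579 yeast. Medium: CSMM-D restrictive synthetic medium containing dextrose (glucose). Times: 4 h cell preincubation, 48 h compound exposure, 30 °C humidified. Signal: OD615 turbidity measurement. Benchmarks: positive control amphotericin B 10 µg/mL.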
Yeast lifespan up: compounds extending yeast replicative lifespan, primary screen, S. cerevisiae, OD615 | S. cerevisiae growth with nicotinamide; deaD strain in restrictive glucose medium | 130,000 compounds, 0.68% hits | inhibition of the nicotinamide effect, % at 10 µM;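 active means inhibition above a set limit, placed 3 SD over the median of all compounds, cut at about 26% in these data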
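Assay system: DeaD-strain S. cerevisiae. Medium: CSMM-D glucose medium, restrictive. Reagent: nicotinamide, 1.5 mM, co-present with compound. Compound: 10 µM single point, 0.25% DMSO. Schedule: culture preincubation 4 h, compound exposure 48 h, both 30 °C. Detection: absorbance at 615 nm.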
Each line names hits and unclear results; the compound was inactive in the other large screens.

Cn1nnc(CC[N+](C)(C)C)n1	none (no result: WT yeast gro inh, RAM network inh, BB579 growth dn, Yeast lifespan up)
CCCCS(=O)(=O)N1CCN(C(=N)N[N+](=O)[O-])CC1	none (no result: BB579 growth dn, Yeast lifespan up)
CN(CC1COc2ccccc2O1)c1nc(-c2cccnc2)nc2ccccc12 (stereo unspecified)	WT yeast gro inh 80 (no result: Cl transport mod)
C=CCN(c1ccc(C(=O)N(CC)CC)cc1)S(C)(=O)=O	none (no result: Yeast lifespan up)
COc1ccc2ccc(O)c(CN3CC=C(c4ccccc4)CC3)c2c1	WT yeast gro inh 61 (no result: BB579 growth dn, Yeast lifespan up)
Clc1ccccc1CN1CCN(c2ccccc2Cl)CC1	WT yeast gro inh 70
CCOc1ccc(/C=C2/C(=O)NC(=O)N(CCc3ccc(F)cc3)C2=O)cc1	Yeast lifespan up 49
CC(C)(O)[C@H]1O[C@H]2CC[C@@]3(C)[C@@](O)(CC[C@H]4Cc5c([nH]c6ccccc56)[C@@]43C)C2=CC1=O	WT yeast gro inh 74 (no result: BB579 growth dn, Yeast lifespan up)
CC(C(=O)c1c[nH]c2ccccc12)N1CCSCC1 (stereo unspecified)	none
CNC(=O)Oc1ccc(-c2cn3cc(Cl)ccc3n2)cc1	none
C/C=C1/CN2C3CC1C(CO)(C(=O)OC)C2Cc1c3n(C)c2ccccc12 (stereo unspecified)	none (no result: WT yeast gro inh, RAM network inh, BB579 growth dn, Yeast lifespan up)
Cc1cc(C)cc(N2C(=O)NC(=O)/C(=C\C=C\c3ccco3)C2=O)c1	Yeast lifespan up 28
Cc1ccc(N2C(=O)NC(=O)/C(=C/C=C/c3ccco3)C2=O)cc1	Yeast lifespan up 27
CCCCCc1nc2c(c(=O)c3ccccc3n2C)c(=O)n1C1CCCCCC1	WT yeast gro inh 97, Yeast lifespan up 34
CC(=NCc1ccco1)c1c(O)n(-c2ccccc2)c(=O)[nH]c1=O	none
O=P(Oc1ccccc1)(Oc1ccccc1)C(Nc1ccccc1)c1ccccc1 (stereo unspecified)	RAM network inh 9.4
c1ccc(-c2[nH]c(-c3ccccc3)[n+](CC3CO3)c2-c2ccccc2)cc1 (stereo unspecified)	WT yeast gro inh 59
Cc1ccccc1CCNCc1ccc(Br)cc1	none
CCc1ccc(-n2c(O)c(/C=N/NC(=O)c3ccncc3)c(=O)[nH]c2=O)cc1	RAM network inh 11
c1ccc(-c2cc(-c3ccccc3)[n+](-c3ccccc3)c(-c3ccccc3)c2)cc1	none (no result: WT yeast gro inh, RAM network inh, BB579 growth dn, Yeast lifespan up)
CCOC(=O)C1=C(N)OC2=C(C(=O)CCC2)[C@]12C(=O)N(CC(N)=O)c1ccccc12	none (no result: WT yeast gro inh, RAM network inh, BB579 growth dn, Yeast lifespan up)
CO[C@H]1[C@@H](OC)CC(OC2OC(CO)C(O)C(O)C2O)/C(=C\C#N)[C@@H]1O (stereo partly specified)	none
COc1cccc(NP(=O)(Oc2ccccc2)Oc2ccccc2)c1	none
O=c1[nH]c(=S)n(C2CC2)c(O)c1/C=N/Nc1ccccc1	WT yeast gro inh 58
CC1CCC(C(C)C)C(OC(=O)COC(=O)c2ccccc2N)C1 (stereo unspecified)	WT yeast gro inh 60
CN(C)C1(c2nnnn2CCOC(=O)Nc2ccc(Cl)cc2)CCCCC1	Yeast lifespan up 66
O=c1[nH]c(=S)n(C2CCCCC2)c(O)c1/C=N/N1CCOCC1	none (no result: WT yeast gro inh, RAM network inh, BB579 growth dn, Yeast lifespan up)
CNC(=O)Oc1cccc(-c2cn3cc(OC(=O)NC)ccc3n2)c1	BB579 growth dn 51
O=C1NC(=O)N(CCC2=CCCCC2)C(=O)/C1=C/c1ccc(O)cc1	Yeast lifespan up 41
O=c1[nH]c(=S)[nH]c(O)c1N=Nc1ccc2c(c1)OCO2	RAM network inh 10.0 (no result: BB579 growth dn, Yeast lifespan up)
CC(C)CCNC(=O)c1cc(C(=O)c2cc(Br)ccc2O)cn(CCC(C)C)c1=O	RAM network inh 9.2 (no result: BB579 growth dn, Yeast lifespan up)
COc1ccc(C)cc1NC1=NCCCS1	none (no result: BB579 growth dn, Yeast lifespan up)
CCOc1ccc(N2C(=O)/C(=C\c3cccs3)C(=O)NC2=S)cc1	none (no result: BB579 growth dn, Yeast lifespan up)
CC1=CC(=C2C(=O)NC(=S)NC2=O)C=C(C(F)(F)F)N1CCc1ccccc1	RAM network inh 11 (no result: BB579 growth dn, Yeast lifespan up)
CN1C(=O)C(=Cc2ccc(N3CCOCC3)o2)C(=O)N(C)C1=O	none
CCC1(CC)C(=O)NC(=Nc2cccc(C(F)(F)F)c2)NC1=O	none
O=c1[nH]c(=S)[nH]c(O)c1N=Nc1ccc2c(c1)OCCO2	none (no result: WT yeast gro inh, RAM network inh, BB579 growth dn, Yeast lifespan up)
CC(C)NC(=O)c1ccc(N2CC3CC(C2)c2cccc(=O)n2C3)c([N+](=O)[O-])c1 (stereo unspecified)	none (no result: BB579 growth dn, Yeast lifespan up)
CCOC(=O)CC1=C(C(=O)OCC)C2(C(=O)N1CC(=O)OC)C(C#N)=C(N)Oc1ccccc12 (stereo unspecified)	WT yeast gro inh 66 (no result: Cl transport mod)
CCOC(=O)C1CCN(C=C2C(=O)N(C)C(=S)N(C)C2=O)CC1	none
CCN(CC)C(=O)c1ccc(N2C(=O)C3CC=C(Cl)CC3C2=O)cc1 (stereo unspecified)	Yeast lifespan up 26 (no result: Cl transport mod)
CCC(C)NC(=O)c1c(N)n(CC2CCCO2)c2nc3ccccc3nc12 (stereo unspecified)	RAM network inh 9.1
Cc1cc(C=C2C(=O)N(C)C(=S)N(C)C2=O)c(C)n1-c1cccnc1	Yeast lifespan up 51
CC1(C)CN2C(c3ccc(Cl)cc3)N2C1 (stereo unspecified)	none
CC(C)(C)P(=O)(c1ccncc1)N1CCCC1 (stereo unspecified)	none
CN(C)c1ccc(-[n+]2c(-c3ccccc3)cc(-c3ccccc3)cc2-c2ccccc2)cc1	WT yeast gro inh 77 (no result: BB579 growth dn, Yeast lifespan up)
O=P(Nc1cccc(Cl)c1)(Oc1ccccc1)Oc1ccccc1	WT yeast gro inh 79 (no result: BB579 growth dn, Yeast lifespan up)
CC(C)c1ccc(-n2c(O)c(/C=N/NC(=O)c3ccncc3)c(=O)[nH]c2=O)cc1	none
CN(C)C1(c2nnnn2-c2ccc(Cl)cc2)CCCCC1	none
CCCCCCn1c(=O)c(C(=O)Nc2cnccn2)c(O)c2ccccc21	RAM network inh 8.7 (no result: BB579 growth dn, Yeast lifespan up)
COc1cc(/C=C2\C(=O)NC(=O)N(CCc3ccc(F)cc3)C2=O)ccc1O	none
Cc1cc(/C=C2/C(=O)NC(=O)N(C)C2=O)c(C)n1-c1ccccc1	none (no result: BB579 growth dn, Yeast lifespan up)
O=C(O)CCCc1ccc(N(CCCl)CCCl)cc1	RAM network inh 9.8, Yeast lifespan up 27
CCOC(=O)C1CCN(/C=C2/C(=O)NC(=O)N(c3cccc(C)c3C)C2=O)CC1	none (no result: BB579 growth dn, Yeast lifespan up)
CCOC(=O)CN1C(=O)C2(C(C#N)=C(N)Oc3ccccc32)C(C(=O)OC)=C1C (stereo unspecified)	none
CC1=CC(=C2C(=O)NC(=S)NC2=O)C=C(C(F)(F)F)N1Cc1ccccc1	none (no result: BB579 growth dn, Yeast lifespan up)
CN1C(=O)C(=Cc2ccc(N3CCCCCC3)o2)C(=O)N(C)C1=S	RAM network inh 8.7 (no result: Cl transport mod)
CN1C2CCC1/C(=C/c1ccccn1)C(=O)/C2=C\c1ccccn1	WT yeast gro inh 81, Yeast lifespan up 37 (no result: Cl transport mod)
CCN(CCNc1ccc([N+](=O)[O-])c2cccnc12)S(=O)(=O)c1ccc(Cl)cc1	RAM network inh 9.5
O=C1NC(=S)N(c2ccccc2F)C(=O)/C1=C\c1cccs1	BB579 growth dn 73
N=C(N)c1c(O)n(C2CCCCC2)c(=O)n(C2CCCCC2)c1=O	WT yeast gro inh 96
NCC1(c2ccc3c(c2)OCCO3)CCCC1	none
